Assay results of several laboratories.
Lines come from different studies, so protocols differ.
Palmitoyl-protein thioesterase 1: Palmitoyl-protein thioesterase 1 (Homo sapiens, UniProt P50897)
Transmembrane protease serine 6: Transmembrane protease serine 6 (Homo sapiens, UniProt Q8IU80)

O=C1OCCN1/N=C/c1ccc([N+](=O)[O-])o1 — inhibition (Palmitoyl-protein thioesterase 1; enzyme activity, inhibitor; 125 µM): 29%
Cc1cc([C@@H](C)Nc2ccccc2C(=O)O)c2nc(N3CCC(F)(F)CC3)c(C#N)c(=O)n2c1 — remaining binding (SRSF protein kinase 3 (SRPK3, Homo sapiens, UniProt Q9UPE1); binding, competition with immobilised ligand; 1 µM): 77%
N=C(N)NCCC[C@H](NC(=O)[C@@H](NC(=O)[C@H](Cc1cscn1)NC(=O)CCc1ccccc1)C(c1ccccc1)c1ccccc1)C(=O)c1nc2ccccc2s1 — remaining activity (Transmembrane protease serine 6; enzyme activity, inhibitor; 0.1 µM): 65%
c1coc(CNc2ncnc3[nH]cnc23)c1 — inhibition (Palmitoyl-protein thioesterase 1; enzyme activity, inhibitor; 125 µM): 8.93%
CC[C@@H](C)[C@H](NC(=O)[C@H](Cc1cscn1)NC(=O)CCc1ccccc1)C(=O)N[C@@H](CCCNC(=N)N)C(=O)c1nc2ccccc2s1 — remaining activity (Transmembrane protease serine 6; enzyme activity, inhibitor; 0.1 µM): 1%
C=CC(=O)N1CCC(COCC(=O)N2CCN(c3nc(-c4cnc(N)nc4C(F)F)nc(N4CCOC[C@@H]4C)n3)CC2)CC1 — remaining binding (Mitogen-activated protein kinase 4 (MAPK4, Homo sapiens, UniProt P31152); binding, competition with immobilised ligand; 1 µM): 100%
COc1c(O)cc2c(c1O)[C@@H]1O[C@H](CO)[C@@H](O)[C@H](O)[C@H]1OC2=O — inhibition (Palmitoyl-protein thioesterase 1; enzyme activity, inhibitor; 125 µM): 7.04%
CC(C)(C)[C@H](NC(=O)[C@H](Cc1cscn1)NC(=O)CCc1ccccc1)C(=O)N[C@@H](CCCNC(=N)N)C(=O)c1nc2ccccc2s1 — remaining activity (Transmembrane protease serine 6; enzyme activity, inhibitor; 0.1 µM): 55%
C=C[C@H]1C[N@@]2CC[C@H]1C[C@H]2[C@H](O)c1ccnc2ccc(OC)cc12 — inhibition (Palmitoyl-protein thioesterase 1; enzyme activity, inhibitor; 125 µM): 18.6%
COc1cc(-c2cncc3c2CN(C)Cc2cc(N4CCNCC4)ccc2-3)cc(OC)c1OC — remaining activity (Protein kinase C delta type (PRKCD, Homo sapiens, UniProt Q05655); enzyme activity, inhibitor; 1 µM): 104%
CC[C@H](NC(=O)[C@H](Cc1cscn1)NC(=O)CCc1ccccc1)C(=O)N[C@@H](CCCNC(=N)N)C(=O)c1nc2ccccc2s1 — remaining activity (Transmembrane protease serine 6; enzyme activity, inhibitor; 0.1 µM): 20 to 50%
CNc1ncc2c(/C=C/C(=O)N3CCC(OC)CC3)nn(Cc3cccc(C(F)(F)F)c3)c2n1 — remaining activity (Ribosomal protein S6 kinase alpha-2 (RPS6KA2, Homo sapiens, UniProt Q15349); enzyme activity, inhibitor, radiometric; 1 µM): 86%
O=C(CCCN1CC=C(n2c(=O)[nH]c3ccccc32)CC1)c1ccc(F)cc1 — inhibition (Palmitoyl-protein thioesterase 1; enzyme activity, inhibitor; 125 µM): 1.07%
N=C(N)NCCC[C@H](NC(=O)[C@@H](NC(=O)[C@H](Cc1cscn1)NC(=O)CCc1ccccc1)C1CC1)C(=O)c1nc2ccccc2s1 — remaining activity (Transmembrane protease serine 6; enzyme activity, inhibitor; 0.1 µM): 88%
Cc1ccc2c(-c3cc4c(CN5CCN(Cc6ccccn6)CC5)cnc(C)c4o3)cc(=O)oc2c1 — inhibition (Epidermal growth factor receptor (EGFR, Homo sapiens, UniProt P00533, L858R/T790M); enzyme activity, inhibitor, ADP detection; 1 µM): 65 to 75%
